Measurements reported in ChEMBL document CHEMBL4330063, “New naphthopyran analogues of LY290181 as potential tumor vascular-disrupting agents” (Eur J Med Chem, 2019).
The source made the active and inactive calls. No cut-off for these calls is given here.

Columns and labels:
Chorioallantoic membrane [1] = assay: Antiangiogenic activity in Leghorn chicken embryo chorioallantoic membrane assessed as disruption of smaller blood vessels at 5 nmol after 6 hrs by light microscopic analysis; type: functional, tissue-based; settings: Gallus gallus
How it was run: (§1)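 Fertilized chicken eggs, CAM assay. Compound was applied topically into a small silicon foil ring placed on the CAM. The membrane and its extraembryonal blood vessels were monitored over 24 h, with observations at 6 h and 24 h post application.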

Chorioallantoic membrane [2] = assay: Antiangiogenic activity in Leghorn chicken embryo chorioallantoic membrane assessed as induction of hemorrhages at 5 nmol after 6 hrs by light microscopic analysis; type: functional, tissue-based; settings: Gallus gallus; how it was run: as §1
Chorioallantoic membrane [3] = assay: Antiangiogenic activity in Leghorn chicken embryo chorioallantoic membrane assessed as induction of hemorrhages at 5 nmol after 24 hrs by light microscopic analysis; type: functional, tissue-based; settings: Gallus gallus; how it was run: as §1
Chorioallantoic membrane [4] = assay: Antiangiogenic activity in Leghorn chicken embryo chorioallantoic membrane assessed as reduction in diameter of main blood vessel at 5 nmol after 24 hrs by light microscopic analysis; type: functional, tissue-based; settings: Gallus gallus; how it was run: as §1
Chorioallantoic membrane [5] = assay: Antiangiogenic activity in Leghorn chicken embryo chorioallantoic membrane assessed as reduction in blood vessel area at 5 nmol after 6 hrs by light microscopic analysis relative to control; type: functional, tissue-based; parameters: scale not given: the % may be the effect or the level left; settings: Gallus gallus
How it was run: (§2)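 The CAM assay was run with topical application into a silicon foil ring atop the CAM of fertilized chicken eggs. Area covered by blood vessels was quantified by fractal analysis relative to control.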

Chorioallantoic membrane [6] = assay: Antiangiogenic activity in Leghorn chicken embryo chorioallantoic membrane assessed as effect on blood vessel length at 5 nmol after 6 hrs by light microscopic analysis; type: functional, tissue-based; settings: Gallus gallus; how it was run: as §1
A2780cis = assay: Antitumor activity against human A2780cis xenografted in nude mouse at 60 mg/kg, ip administered on day 0, 4, 11 and 16; type: functional, organism-based
Chorioallantoic membrane [7] = assay: Antiangiogenic activity in Leghorn chicken embryo chorioallantoic membrane assessed as disruption of smaller blood vessels at 5 nmol after 24 hrs by light microscopic analysis; type: functional, tissue-based; settings: Gallus gallus; how it was run: as §1
A2780 [8] = assay: Antivascular activity against human A2780 cells xenografted in nude mouse assessed as induction of hemorrhages at tumor core at 100 mg/kg administered on every other day and measured after 24 hrs by H and E staining based histopathological analysis; type: functional, organism-based
A2780 [9] = assay: Antivascular activity against human A2780 cells xenografted in nude mouse assessed as induction of necrosis at tumor core at 100 mg/kg […] and measured after 24 hrs by H and E staining based histopathological analysis; type: functional, organism-based
How it was run: (§3)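 Mice bore A2780 tumor xenografts. Compound was formulated in tween80/ethanol (1:1) and injected as single doses. Tumors were inspected for discoloration as a sign of vascular disruption, and treated tumors were examined histologically for hemorrhage and necrosis.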

A2780 [10] = assay: Antivascular activity against human A2780 cells xenografted in nude mouse assessed as tumor discoloration at 200 mg/kg administered on every other day and measured after 24 hrs; type: functional, organism-based; settings: in the assay text read “administered as single dose” for “administered on every other day”; how it was run: as §3
Chorioallantoic membrane [11] = assay: Antiangiogenic activity in Leghorn chicken embryo chorioallantoic membrane assessed as disruption of smaller blood vessels at 10 nmol after 6 hrs by light microscopic analysis; type: functional, tissue-based; settings: Gallus gallus; how it was run: as §1
Chorioallantoic membrane [12] = assay: Antiangiogenic activity in Leghorn chicken embryo chorioallantoic membrane assessed as induction of hemorrhages at 10 nmol after 6 hrs by light microscopic analysis; type: functional, tissue-based; settings: Gallus gallus; how it was run: as §1
Chorioallantoic membrane [13] = assay: Antiangiogenic activity in Leghorn chicken embryo chorioallantoic membrane assessed as induction of hemorrhages at 10 nmol after 24 hrs by light microscopic analysis; type: functional, tissue-based; settings: Gallus gallus; how it was run: as §1
Chorioallantoic membrane [14] = assay: Antiangiogenic activity in Leghorn chicken embryo chorioallantoic membrane assessed as disruption of smaller blood vessels at 10 nmol after 24 hrs by light microscopic analysis; type: functional, tissue-based; settings: Gallus gallus; how it was run: as §1
Chorioallantoic membrane [15] = assay: Antiangiogenic activity in Leghorn chicken embryo chorioallantoic membrane assessed as reduction in diameter of main blood vessel at 10 nmol after 24 hrs by light microscopic analysis; type: functional, tissue-based; settings: Gallus gallus; how it was run: as §1
Chorioallantoic membrane [16] = assay: Antiangiogenic activity in Leghorn chicken embryo chorioallantoic membrane assessed as reduction in blood vessel area at 10 nmol after 6 hrs by light microscopic analysis relative to control; type: functional, tissue-based; parameters: scale not given: the % may be the effect or the level left; settings: Gallus gallus; how it was run: as §2
Chorioallantoic membrane [17] = assay: Antiangiogenic activity in Leghorn chicken embryo chorioallantoic membrane assessed as effect on blood vessel length at 10 nmol after 6 hrs by light microscopic analysis; type: functional, tissue-based; settings: Gallus gallus; how it was run: as §1

| SMILES | Activity (Chorioallantoic membrane [1]) | Activity (Chorioallantoic membrane [2]) | Activity (Chorioallantoic membrane [3]) | Activity (Chorioallantoic membrane [4]) | Activity (Chorioallantoic membrane [5]) [%] | Activity (Chorioallantoic membrane [6]) | Activity (A2780cis) | Activity (Chorioallantoic membrane [7]) | Activity (A2780 [8]) | Activity (A2780 [9]) | Activity (A2780 [10]) | Activity (Chorioallantoic membrane [11]) | Activity (Chorioallantoic membrane [12]) | Activity (Chorioallantoic membrane [13]) | Activity (Chorioallantoic membrane [14]) | Activity (Chorioallantoic membrane [15]) | Activity (Chorioallantoic membrane [16]) [%] | Activity (Chorioallantoic membrane [17]) |
| --- | --- | --- | --- | --- | --- | --- | --- | --- | --- | --- | --- | --- | --- | --- | --- | --- | --- | --- |
| N#CC1=C(N)Oc2c(ccc3ccccc23)C1c1cc(F)cc(F)c1 (stereo not drawn) | Active | Active | inactive | Active | 59 | Active | Active | inactive | Active | Active | – | – | – | – | – | – | – | – |
| N#CC1=C(N)Oc2c(ccc3ccccc23)C1c1cccc([N+](=O)[O-])c1 (stereo not drawn) | – | – | – | – | – | – | – | – | – | – | inactive | Active | Active | inactive | inactive | Active | 32 | Active |
